Values belong to the compound of their own block, whether it stands above or below them.
Legend:
Homo sapiens = species: Homo sapiens; assay: Inhibition of human recombinant ABL at 500 nM in presence of ATP by radiometric assay relative to control
Method in brief: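 Panel of 327 recombinant human kinases in radiometric activity assays, each screened in duplicate at a single inhibitor concentration; percent activity remaining relative to vehicle control, percent inhibition taken as 100 minus activity remaining.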

[1] = molecular target: Serine/threonine-protein kinase 32C (Homo sapiens) (UniProt Q86UX6); assay: Inhibition of human recombinant YANK3 at 500 nM in presence of ATP by radiometric assay relative to control
[2] = molecular target: T1, Serine/threonine-protein kinase 17B (Homo sapiens) (UniProt O94768); assay: Inhibition of human recombinant DRAK2 at 15 nM related to control ULK1
T1 sequence (whole entry): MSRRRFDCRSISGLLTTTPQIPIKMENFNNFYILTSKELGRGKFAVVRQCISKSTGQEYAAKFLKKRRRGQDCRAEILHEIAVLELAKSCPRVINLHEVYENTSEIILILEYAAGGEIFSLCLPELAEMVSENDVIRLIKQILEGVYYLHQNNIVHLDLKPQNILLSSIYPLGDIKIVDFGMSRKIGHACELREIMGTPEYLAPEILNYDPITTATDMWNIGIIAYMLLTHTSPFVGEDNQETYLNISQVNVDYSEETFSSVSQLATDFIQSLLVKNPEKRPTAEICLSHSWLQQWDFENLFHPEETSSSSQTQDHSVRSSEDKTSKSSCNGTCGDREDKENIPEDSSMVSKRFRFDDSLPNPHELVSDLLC

[3] = molecular target: T2, Tyrosine-protein kinase JAK3 (Homo sapiens) (UniProt P52333); assay: Inhibition of human recombinant JAK3 at 15 nM related to control ULK1
T2 sequence (whole entry): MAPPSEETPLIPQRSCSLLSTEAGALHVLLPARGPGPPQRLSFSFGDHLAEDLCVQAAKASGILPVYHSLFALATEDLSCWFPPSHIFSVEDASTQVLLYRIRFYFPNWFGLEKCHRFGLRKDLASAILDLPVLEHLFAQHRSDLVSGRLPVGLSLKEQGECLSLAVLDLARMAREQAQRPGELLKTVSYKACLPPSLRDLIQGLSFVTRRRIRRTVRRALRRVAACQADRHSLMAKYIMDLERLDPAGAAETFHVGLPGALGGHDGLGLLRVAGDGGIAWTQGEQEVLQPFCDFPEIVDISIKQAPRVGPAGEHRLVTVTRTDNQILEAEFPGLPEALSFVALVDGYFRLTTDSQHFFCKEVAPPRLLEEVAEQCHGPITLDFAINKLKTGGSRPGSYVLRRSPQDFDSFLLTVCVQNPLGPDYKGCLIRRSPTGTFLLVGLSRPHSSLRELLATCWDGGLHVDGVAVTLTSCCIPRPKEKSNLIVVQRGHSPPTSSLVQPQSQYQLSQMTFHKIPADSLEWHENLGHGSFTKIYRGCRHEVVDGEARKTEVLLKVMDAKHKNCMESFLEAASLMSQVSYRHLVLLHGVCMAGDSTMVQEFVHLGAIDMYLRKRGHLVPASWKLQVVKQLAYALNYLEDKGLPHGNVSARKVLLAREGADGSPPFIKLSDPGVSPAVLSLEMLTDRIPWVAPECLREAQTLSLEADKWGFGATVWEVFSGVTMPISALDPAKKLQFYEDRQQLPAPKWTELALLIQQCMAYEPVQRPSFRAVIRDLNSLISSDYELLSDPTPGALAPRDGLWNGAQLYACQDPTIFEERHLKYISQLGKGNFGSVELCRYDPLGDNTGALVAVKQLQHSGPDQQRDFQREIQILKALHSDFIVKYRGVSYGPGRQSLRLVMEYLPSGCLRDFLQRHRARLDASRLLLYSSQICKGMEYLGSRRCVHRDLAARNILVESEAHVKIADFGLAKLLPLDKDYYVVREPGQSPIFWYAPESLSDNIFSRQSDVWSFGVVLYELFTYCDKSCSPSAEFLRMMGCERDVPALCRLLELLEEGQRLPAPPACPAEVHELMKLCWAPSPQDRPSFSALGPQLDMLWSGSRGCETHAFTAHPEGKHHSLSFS

[4] = molecular target: Serine/threonine-protein kinase 17A (Homo sapiens, UniProt Q9UEE5); assay: Inhibition of human recombinant DRAK1
[5] = molecular target: T3, Mitogen-activated protein kinase 12 (Homo sapiens) (UniProt P53778); assay: Inhibition of human recombinant p38gamma at 40 nM related to control ULK1
T3 sequence (whole entry): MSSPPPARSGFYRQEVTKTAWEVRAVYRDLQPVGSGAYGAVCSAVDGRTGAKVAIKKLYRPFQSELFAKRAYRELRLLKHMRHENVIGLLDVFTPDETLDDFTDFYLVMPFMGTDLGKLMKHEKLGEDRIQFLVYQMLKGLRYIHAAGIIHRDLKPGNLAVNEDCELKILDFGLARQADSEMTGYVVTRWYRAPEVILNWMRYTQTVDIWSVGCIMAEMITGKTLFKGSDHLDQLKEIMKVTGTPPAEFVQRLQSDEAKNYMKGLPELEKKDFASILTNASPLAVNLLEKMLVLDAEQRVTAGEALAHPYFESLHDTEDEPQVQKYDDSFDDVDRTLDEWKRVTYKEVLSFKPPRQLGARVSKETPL

[6] = molecular target: T4, Inhibitor of nuclear factor kappa-B kinase subunit epsilon (Homo sapiens) (UniProt Q14164); assay: Inhibition of human recombinant IKKe at 40 nM in presence of ATP by radiometric assay relative to control
T4 sequence (whole entry): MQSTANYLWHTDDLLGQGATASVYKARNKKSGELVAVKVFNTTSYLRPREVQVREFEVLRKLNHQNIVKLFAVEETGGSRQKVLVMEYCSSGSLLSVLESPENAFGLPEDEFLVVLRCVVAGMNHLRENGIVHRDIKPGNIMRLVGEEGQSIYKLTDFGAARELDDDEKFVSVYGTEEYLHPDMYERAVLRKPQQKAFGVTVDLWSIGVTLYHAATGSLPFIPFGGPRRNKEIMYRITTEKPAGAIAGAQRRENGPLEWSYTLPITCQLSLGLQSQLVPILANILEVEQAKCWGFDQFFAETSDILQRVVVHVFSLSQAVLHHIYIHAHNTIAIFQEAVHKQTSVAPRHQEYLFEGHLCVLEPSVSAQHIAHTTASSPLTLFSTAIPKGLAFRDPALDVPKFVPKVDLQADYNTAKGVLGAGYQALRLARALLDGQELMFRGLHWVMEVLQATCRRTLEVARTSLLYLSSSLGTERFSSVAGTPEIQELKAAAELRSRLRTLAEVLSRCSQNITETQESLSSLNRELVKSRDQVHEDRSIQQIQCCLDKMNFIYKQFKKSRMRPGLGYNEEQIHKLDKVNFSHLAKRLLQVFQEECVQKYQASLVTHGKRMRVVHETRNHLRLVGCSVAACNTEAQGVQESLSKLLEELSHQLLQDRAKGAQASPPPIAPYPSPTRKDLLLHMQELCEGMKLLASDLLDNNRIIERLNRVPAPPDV

[7] = molecular target: Glycogen synthase kinase-3 beta (Homo sapiens) (UniProt P49841); assay: Inhibition of human recombinant GSK3B at 40 nM in presence of ATP by radiometric assay relative to control
Sequence of Glycogen synthase kinase-3 beta (Homo sapiens) (P49841 whole entry, looked up): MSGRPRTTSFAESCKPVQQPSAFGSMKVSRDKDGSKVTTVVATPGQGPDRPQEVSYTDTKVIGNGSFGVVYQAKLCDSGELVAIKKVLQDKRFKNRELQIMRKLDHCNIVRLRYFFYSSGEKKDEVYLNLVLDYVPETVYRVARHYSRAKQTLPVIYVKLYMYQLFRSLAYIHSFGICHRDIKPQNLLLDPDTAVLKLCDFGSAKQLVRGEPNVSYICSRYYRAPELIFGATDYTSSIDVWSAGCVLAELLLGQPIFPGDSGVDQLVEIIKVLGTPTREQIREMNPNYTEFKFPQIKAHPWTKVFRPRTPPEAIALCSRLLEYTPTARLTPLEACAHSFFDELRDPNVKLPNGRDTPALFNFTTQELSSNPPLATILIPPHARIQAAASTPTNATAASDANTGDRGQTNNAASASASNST

Sequence of Serine/threonine-protein kinase 32C (Homo sapiens) (Q86UX6 whole entry): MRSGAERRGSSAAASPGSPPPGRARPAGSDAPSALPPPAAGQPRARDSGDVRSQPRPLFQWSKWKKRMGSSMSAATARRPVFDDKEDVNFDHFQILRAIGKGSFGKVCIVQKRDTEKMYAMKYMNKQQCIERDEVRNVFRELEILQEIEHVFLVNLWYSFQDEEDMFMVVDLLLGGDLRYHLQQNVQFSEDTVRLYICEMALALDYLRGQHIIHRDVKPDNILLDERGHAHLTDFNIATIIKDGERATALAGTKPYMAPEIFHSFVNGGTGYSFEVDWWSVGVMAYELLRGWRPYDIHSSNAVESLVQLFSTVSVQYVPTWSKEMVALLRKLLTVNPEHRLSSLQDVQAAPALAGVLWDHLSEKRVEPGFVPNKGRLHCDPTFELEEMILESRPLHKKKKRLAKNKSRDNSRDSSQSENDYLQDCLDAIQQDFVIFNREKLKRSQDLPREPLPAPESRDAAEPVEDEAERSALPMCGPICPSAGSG
Sequence of Serine/threonine-protein kinase 17A (Q9UEE5 whole entry): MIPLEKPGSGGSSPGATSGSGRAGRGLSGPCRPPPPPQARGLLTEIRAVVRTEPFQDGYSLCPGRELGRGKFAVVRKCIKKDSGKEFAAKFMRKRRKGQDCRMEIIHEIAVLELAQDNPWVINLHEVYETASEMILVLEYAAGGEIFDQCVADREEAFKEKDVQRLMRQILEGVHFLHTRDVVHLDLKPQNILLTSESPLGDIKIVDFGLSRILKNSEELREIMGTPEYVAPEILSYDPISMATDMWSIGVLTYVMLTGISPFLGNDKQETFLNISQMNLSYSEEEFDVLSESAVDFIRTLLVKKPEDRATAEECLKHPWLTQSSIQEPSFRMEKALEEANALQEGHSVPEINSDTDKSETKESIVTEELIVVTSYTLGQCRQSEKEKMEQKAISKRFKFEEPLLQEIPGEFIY

- inhibition (Homo sapiens): 14%
- inhibition [1]: 0%
SMILES: CNC(=O)c1ccccc1Oc1nc(Nc2cc(OC)c(OC)c(OC)c2)ncc1Br

- fold change (FC) [2]: 0.78
- fold change (FC) [3]: 0
SMILES: CC(C)[C@H](NC(=O)c1cc(-c2cnn3cc(-c4ccc(OCCN5CCCCC5)cc4)cnc23)cs1)C(F)(F)F

- IC50 [4]: 14 nM
- fold change (FC) [5]: 0
- inhibition [6]: 30%
- inhibition [7]: 0%
SMILES: O=C(N[C@@H](C1CC1)C(F)(F)F)c1cc(-c2cnn3cc(-c4ccc(F)cc4)cnc23)cs1

From ChEMBL document CHEMBL5653631, “A Potent and Selective ULK1 Inhibitor Suppresses Autophagy and Sensitizes Cancer Cells to Nutrient Stress” (iScience, 2018)
